The record followed here is ChEMBL document CHEMBL1125657 (J Med Chem, 1991).

Assay [1] has as its target T1, Mu-type opioid receptor (Cavia porcellus, UniProt P97266). Briefly: Binding affinity against Opioid receptor mu 1 was measured in the guinea pig brain membranes using [3H]DAMGO as radioligand. Format: cell membranes, Membrane. The gist of the method: (§1)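 Guinea pig brain membranes, using a modified version of a published method. μ sites were labelled with [³H]DAMGO. κ sites were labelled with [³H]EK plus 1 μM unlabeled DAMGO. δ sites were labelled with [³H]DADLE plus 1 μM unlabeled DAMGO. Ki values were derived by displacement.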

In assay [2] the target is Delta-type opioid receptor (Mus musculus) (UniProt P32300). Nature of the assay: Maximal inhibition of compound was measured on Mouse vas deferens(MVD) preparation. It is filed as functional. The gist of the method: (§2)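 Agonist activity at 1 μM on electrically stimulated guinea pig ileum and mouse vas deferens preparations. Maximal inhibition or stimulation was recorded, averaged over three determinations.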
Delta-type opioid receptor (Mus musculus), sequence (P32300 whole entry): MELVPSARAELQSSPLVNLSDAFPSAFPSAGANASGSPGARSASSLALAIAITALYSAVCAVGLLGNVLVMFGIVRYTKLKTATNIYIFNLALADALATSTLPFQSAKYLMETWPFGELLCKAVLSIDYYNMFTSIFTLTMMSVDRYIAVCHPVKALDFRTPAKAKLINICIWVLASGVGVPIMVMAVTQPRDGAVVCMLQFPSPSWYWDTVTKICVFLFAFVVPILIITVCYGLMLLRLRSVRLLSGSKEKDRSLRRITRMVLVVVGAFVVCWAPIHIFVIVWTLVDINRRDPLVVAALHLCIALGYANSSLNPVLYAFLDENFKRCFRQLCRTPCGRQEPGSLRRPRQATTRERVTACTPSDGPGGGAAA

The target of assay [3] is Kappa-type opioid receptor (Cavia porcellus) (UniProt P41144). Briefly: Binding affinity of compound was measured against Opioid receptor kappa 1 on electrically stimulated guinea pig ileal longitudinal muscle myenteric plexus (GPI) at 100 nM preparation using EK as agonist. The procedure, abridged: (§3)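 Electrically stimulated guinea pig ileal longitudinal muscle was used for μ agonists (M, DAMGO) and κ agonists (EK, U50488H). Mouse vas deferens was used for δ agonists (DADLE, DPDPE). Antagonist at 100 nM unless specified, preincubated 15 min. Agonist concentration-response curves were run without and then with antagonist in the same tissue, giving IC50s. Ke = [antagonist]/(IC50 ratio − 1).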
Kappa-type opioid receptor (Cavia porcellus), sequence (P41144 whole entry): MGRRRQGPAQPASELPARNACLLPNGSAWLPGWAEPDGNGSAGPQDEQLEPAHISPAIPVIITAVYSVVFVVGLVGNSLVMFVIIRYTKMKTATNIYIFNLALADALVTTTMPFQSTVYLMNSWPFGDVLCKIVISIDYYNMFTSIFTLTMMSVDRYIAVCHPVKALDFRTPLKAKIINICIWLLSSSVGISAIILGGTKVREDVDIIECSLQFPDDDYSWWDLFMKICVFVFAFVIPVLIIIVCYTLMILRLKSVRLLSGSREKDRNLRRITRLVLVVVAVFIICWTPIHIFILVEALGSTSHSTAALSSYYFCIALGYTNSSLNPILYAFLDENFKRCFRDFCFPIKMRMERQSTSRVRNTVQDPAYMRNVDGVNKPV

Assay [4] can be described thus: Compound was tested for antagonist activity against Opioid receptor delta 1 in mouse vas deferens (MVD) smooth muscle preparation at 100 nM using DADLE as agonist. Format: functional. The gist of the method:
as §3

The target in assay [5] is T2, Kappa-type opioid receptor (Cavia porcellus, UniProt P41144). Nature of the assay: Binding affinity against Opioid receptor kappa 1 was measured in the guinea pig brain membranes using [3H]EK in the presence of 1 uM unlabeled DAMGO as radioligand. It is filed as cell membranes, Membrane. The procedure, abridged:
as §1

The target of assay [6] is Mu-type opioid receptor (Cavia porcellus) (UniProt P97266). Briefly: Binding affinity of compound was measured against Opioid receptor mu 1 on electrically stimulated guinea pig ileal longitudinal muscle myenteric plexus (GPI)at 100 nM preparation using M as agonist. The procedure, abridged:
as §3

Assay [7] deals with Mu-type opioid receptor (Homo sapiens) (UniProt P35372). Nature of the assay: Compound was tested for antagonist activity against mu opioid receptor on electrically stimulated guinea pig ileal longitudinal muscle myenteric plexus (GPI) at 100 nM using M as agonist ligand. Format: functional. The gist of the method:
as §3

Assay [8] concerns the target Mu-type opioid receptor (Cavia porcellus) (UniProt P97266). Briefly: Maximal inhibition of compound was measured on guinea pig ileal longitudinal muscle (GPI) preparation at 1 uM concentration. It is filed as functional, tissue-based. To be noted: Muscle tissue. The gist of the method: as §2
Assay [9] deals with Delta-type opioid receptor (Mus musculus) (UniProt P32300). Nature of the assay: Binding affinity of compound was measured against Opioid receptor delta 1 in mouse vas deferens (MVD) smooth muscle preparation at 100 nM using DADLE as standard agonist. The gist of the method: as §3
Assay [10] deals with Opioid receptors; mu & kappa (Homo sapiens) (UniProt P41145+P35372). Briefly: Ki ratio measured as the ke values of mu receptor/kappa receptor from guinea pig brain membranes.
Opioid receptors; mu & kappa (Homo sapiens), sequence (P35372 whole entry, looked up): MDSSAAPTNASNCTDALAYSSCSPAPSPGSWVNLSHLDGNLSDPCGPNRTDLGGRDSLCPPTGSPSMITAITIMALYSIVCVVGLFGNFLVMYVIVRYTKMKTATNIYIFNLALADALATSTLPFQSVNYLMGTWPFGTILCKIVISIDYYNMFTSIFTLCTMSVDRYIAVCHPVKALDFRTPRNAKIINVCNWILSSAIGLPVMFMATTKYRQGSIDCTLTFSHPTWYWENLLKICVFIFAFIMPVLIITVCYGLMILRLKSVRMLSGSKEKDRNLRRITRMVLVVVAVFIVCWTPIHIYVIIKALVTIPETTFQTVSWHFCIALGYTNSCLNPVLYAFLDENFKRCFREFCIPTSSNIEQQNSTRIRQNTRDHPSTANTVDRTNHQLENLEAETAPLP
Opioid receptors; mu & kappa (Homo sapiens), sequence (P41145 whole entry, looked up): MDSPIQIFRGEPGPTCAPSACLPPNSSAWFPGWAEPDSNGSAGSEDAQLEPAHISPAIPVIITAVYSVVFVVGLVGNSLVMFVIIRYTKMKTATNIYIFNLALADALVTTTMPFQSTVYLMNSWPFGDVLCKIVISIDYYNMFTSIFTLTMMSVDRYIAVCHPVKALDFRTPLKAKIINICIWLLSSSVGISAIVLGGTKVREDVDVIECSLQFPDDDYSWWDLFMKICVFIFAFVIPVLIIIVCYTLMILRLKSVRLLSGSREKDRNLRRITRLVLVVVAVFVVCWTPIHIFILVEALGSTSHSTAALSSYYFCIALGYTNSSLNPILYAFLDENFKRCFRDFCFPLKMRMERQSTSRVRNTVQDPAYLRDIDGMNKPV
The subject of assay [11] is Kappa-type opioid receptor. Nature of the assay: Compound was tested for antagonist activity against kappa opioid receptor on electrically stimulated guinea pig ileal longitudinal muscle myenteric plexus (GPI) at 100 nM using EK as agonist ligand. It is filed as functional. The procedure, abridged: as §3
For assay [12], the target named is Mu-type opioid receptor (Homo sapiens) (UniProt P35372). Nature of the assay: Compound was tested for antagonist activity against mu opioid receptor on electrically stimulated guinea pig ileal longitudinal muscle myenteric plexus (GPI) at 100 nM using M as agonist ligand. IC50. It is filed as functional. The gist of the method: as §3
Mu-type opioid receptor (Homo sapiens), sequence (P35372 whole entry): as the sequence (P35372 whole entry, looked up) above
Assay [13] deals with T2, Kappa-type opioid receptor. Briefly: (§4) Binding affinity of compound was measured against Opioid receptor kappa 1 on electrically stimulated guinea pig ileal longitudinal muscle myenteric plexus (GPI) at 100 nM preparation using U-50,488H as agonist. The gist of the method: as §3
Assay [14] deals with Mu-type opioid receptor (Cavia porcellus) (UniProt P97266). Briefly: (§5) Binding affinity of compound was measured against Opioid receptor mu 1 on electrically stimulated guinea pig ileal longitudinal muscle myenteric plexus (GPI)at 100 nM preparation using DAMGO as agonist. The gist of the method: as §3
Mu-type opioid receptor (Cavia porcellus), sequence (P97266 whole entry): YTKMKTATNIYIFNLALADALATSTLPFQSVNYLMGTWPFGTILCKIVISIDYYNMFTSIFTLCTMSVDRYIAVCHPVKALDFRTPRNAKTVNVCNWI
In assay [15] the target is Delta-type opioid receptor (Mus musculus) (UniProt P32300). Nature of the assay: Binding affinity of compound was measured against Opioid receptor delta 1 in mouse vas deferens (MVD) smooth muscle preparation at 100 nM using DPDPE as standard agonist. The procedure, abridged: as §3
In assay [16] the target is Kappa-type opioid receptor (Homo sapiens) (UniProt P41145). Briefly: Compound was tested for antagonist activity against kappa opioid receptor on electrically stimulated guinea pig ileal longitudinal muscle myenteric plexus (GPI) at 100 nM using U-50,488H as agonist ligand. Format: functional. The gist of the method:
as §3

Assay [17] deals with T1, Mu-type opioid receptor. The assay is described as §5. The procedure, abridged: as §3
In assay [18] the target is Mu-type opioid receptor (Homo sapiens) (UniProt P35372). Briefly: Compound was tested for antagonist activity against mu opioid receptor on electrically stimulated guinea pig ileal longitudinal muscle myenteric plexus (GPI) at 100 nM using DAMGO as agonist ligand. Format: functional. The procedure, abridged: as §3
Assay [19] has as its system Mus musculus. Nature of the assay: compound was tested for antagonism of the antinociceptive effect of EK opioid agonist, sc in mice in an acetic acid writhing assay in a treated group(icv with 100 nmol of 2.HCl in 5 microL of saline). It is filed as functional. The gist of the method: (§6)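 Mouse acetic acid writhing assay. Antagonist was given icv at 100 nmol in 5 μL saline, timed so its 60-min peak effect fell at the centre of the observation period. Agonists (M, EK, U50488H) were given sc at four dose levels to control and treated mice. ED50 ratio = treated ED50 / control ED50.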
A general note: In writhing tests, fewer writhes than in controls are read as antinociception.

The test system of assay [20] is Mus musculus. Briefly: Compound was tested for antagonism of the antinociceptive effect of U-50, 488H opioid agonist, sc in mice in an acetic acid writhing assay in a treated group(icv with 100 nmol of 2.HCl in 5 microL of saline). Format: functional. The procedure, abridged: as §6
Assay [21] deals with Mus musculus. Briefly: Compound was tested for antagonism of the antinociceptive effect of U-50, 488H opioid agonist, sc in mice in an acetic acid writhing assay in a control group. Format: functional. The gist of the method: as §6
The subject of assay [22] is Mus musculus. Nature of the assay: Compound was tested for antagonism of the antinociceptive effect of M opioid agonist, sc in mice in an acetic acid writhing assay in a treated group(icv with 100 nmol of 2.HCl in 5 microL of saline). Format: functional. The gist of the method:
as §6

Assay [23] has as its system Mus musculus. Nature of the assay: Compound was tested for antagonism of the antinociceptive effect of EK opioid agonist, sc in mice in an acetic acid writhing assay in a control group. Format: functional. The gist of the method:
as §6

For assay [24], the system named is Mus musculus. Nature of the assay: Compound was tested for antagonism of the antinociceptive effect of M opioid agonist, sc in mice in an acetic acid writhing assay in a control group. Format: functional. The gist of the method: as §6
In assay [25] the target is Kappa-type opioid receptor (Cavia porcellus) (UniProt P41144). The description is as §4. The procedure, abridged: as §3

Bounds are passed on as bounds.

Usually Ki stands for a measure of affinity in units of concentration, obtained from inhibition or displacement. Broadly, the ED50 is the midpoint of the dose-response relation. Higher therefore signals a need for a large dose.

T1 sequence (P97266 whole entry): as above
T2 sequence (P41144 whole entry): as the sequence (P41144 whole entry) above
Kappa-type opioid receptor (Homo sapiens), sequence (P41145 whole entry): as the sequence (P41145 whole entry, looked up) above

With `Oc1ccc2c3c1O[C@H]1C4=C(C[C@@]5(O)[C@@H](C2)N(CC2CC2)CC[C@]315)C(c1ccccc1)C1=C(O4)[C@@H]2Oc3c(O)ccc4c3[C@@]23CCN(CC2CC2)[C@H](C4)[C@]3(O)C1`, the Ki on Mu-type opioid receptor [1] came out at 29 nM; in [5] it was 10 nM. The Activity is 9 in assay [2] and -24 in assay [8]. In addition, the Ke in [3] is 2.6 nM; in assay [6], 39 nM; in assay [9] it was 36 nM. The Ratio in assay [4] stood at 3.8; in assay [7], 3.6; in [10], 11; in assay [11], 39.

In the case of `Cn1c2c(c3c1[C@@H]1Oc4c(O)ccc5c4[C@@]14CCN(CC1CC1)[C@H](C5)[C@]4(O)C3)C[C@@]1(O)[C@H]3Cc4ccc(O)c5c4[C@@]1(CCN3CC1CC1)[C@H]2O5` [BINALTORPHIMINE], the Ki came out at 18 nM on Mu-type opioid receptor [1] and 0.41 nM in assay [5]. For the same compound, the Ratio in [10] was found to be 44.

In the case of `Oc1ccc2c3c1O[C@H]1c4sc5c(c4C[C@@]4(O)[C@@H](C2)N(CC2CC2)CC[C@]314)C[C@@]1(O)[C@H]2Cc3ccc(O)c4c3[C@@]1(CCN2CC1CC1)[C@H]5O4`, the Activity in [2] is -26; in [8], -17. Also, the Ratio was determined as 3.5 in assay [12]; 33 in assay [16]; 4 in assay [4]; 1.9 in assay [18]; 39 in assay [11]. The Ke in assay [3] is 2.6 nM; in [14] it was more than 103 nM; in assay [15], more than 556 nM; in assay [6], 41 nM; in assay [9], 33 nM; in assay [25] it was 3.1 nM. The inhibition constant Ki in assay [13] came to 1.4 nM; on Mu-type opioid receptor [17], 189 nM. In addition, the median effective dose (ED50) with Mus musculus [19] amounted to 0.13 mg/kg; in the assay with Mus musculus [20] it was 11.2 mg/kg; in the assay on Mus musculus [21], 1.5 mg/kg; with Mus musculus [22], 5.4 mg/kg; in the assay on Mus musculus [23], 0.038 mg/kg; with Mus musculus [24], 0.91 mg/kg.

For the compound `O=C1C(=Cc2ccccc2)C[C@@]2(O)[C@H]3Cc4ccc(O)c5c4[C@@]2(CCN3CC2CC2)[C@H]1O5`, the Activity in [2] is -35; in assay [8], -8. Further, the values for the Ratio in assay [12], in assay [4] and in [11] were 13.1, 35 and 2, respectively. For the same compound, the Ke in assay [3] amounted to 100 nM; in assay [6], 8.3 nM; in assay [9] it was 2.9 nM.

On to `Oc1ccc2c3c1O[C@H]1C(SSC4=CC[C@@]5(O)[C@H]6Cc7ccc(O)c8c7[C@@]5(CCN6CC5CC5)[C@H]4O8)=CC[C@@]4(O)[C@@H](C2)N(CC2CC2)CC[C@]314`, for which the Activity turned out to be 15 in assay [2] and 40 in [8]. Further, the values for the Ratio in [12], in assay [4] and in assay [11] were 14.6, 8.6 and 9.7, respectively. In addition, the results for the Ke in assay [3], in [6] and in [9] were 3.5 nM, 2.2 nM and 13.2 nM, respectively.

As to `Oc1ccc2c3c1O[C@H]1c4[nH]c5c(c4C[C@@]4(O)[C@@H](C2)N(CC2CC2)CC[C@]314)C[C@@]1(O)[C@H]2Cc3ccc(O)c4c3[C@@]1(CCN2CC1CC1)[C@H]5O4` [NORBINALTORPHIMINE], the values for the Activity in [2] and in [8] were 16 and 14, respectively. Also, the Ke in assay [3] is 0.55 nM; in assay [14], 22 nM; in assay [6], 14 nM; in [9], 10.6 nM; in [25] it was 0.21 nM. Also, the inhibition constant (Ki) was 0.26 nM in assay [13] and 47 nM on Mu-type opioid receptor [17].
